This is an account of results in ChEMBL document CHEMBL4011604, “Bishomoisoprenoid triazole bisphosphonates as inhibitors of geranylgeranyl diphosphate synthase” (Bioorg Med Chem, 2017).

Each structure is given as a SMILES string. The source made the active and inactive calls. The rule behind the calls is not given here.

The target in experiment [1] is geranylgeranyltransferase type-I (Rattus norvegicus, UniProt P53610+Q04631). Nature of the experiment: Inhibition of recombinant rat GGTase1 expressed in Escherichia coli using GGDP as substrate measured after 2 hrs by dansyl-GCVLS dye based fluorescence assay. Summed up:
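Recombinant GGTase I 24 nM added to 50 mM HEPPSO, 5 mM TCEP-HCl containing 10 μM GGDP and 5 μM dansyl-GCVLS. Incubated 2 h at 30 °C with or without compound, with prenylation tracked as dansyl fluorescence increase (ex 340 / em 520 nm) over time. IC50 from Chou–Talalay curve fitting.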

Experiment [2] is filed under the species Homo sapiens. Nature of the experiment: Inhibition of Rab GGTase2 in human RPMI8226 cells assessed as decrease in Rab6 geranylgeranylation at 5 to 50 uM after 48 hrs by western blot analysis. Format: cell-based. Summed up:
(§1)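 Membrane-bound Rab6 measured in RPMI-8226 cells treated 48 h (lovastatin 10 μM positive control). Cells lysed with Triton X-114 and the detergent (membrane) fraction immunoblotted for Rab6, with calnexin as loading control. Densitometry gives Rab6/calnexin relative to untreated cells.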

For experiment [3], the target named is T1, Farnesyl pyrophosphate synthase (Homo sapiens, UniProt P14324).
T1 sequence (P14324 whole entry): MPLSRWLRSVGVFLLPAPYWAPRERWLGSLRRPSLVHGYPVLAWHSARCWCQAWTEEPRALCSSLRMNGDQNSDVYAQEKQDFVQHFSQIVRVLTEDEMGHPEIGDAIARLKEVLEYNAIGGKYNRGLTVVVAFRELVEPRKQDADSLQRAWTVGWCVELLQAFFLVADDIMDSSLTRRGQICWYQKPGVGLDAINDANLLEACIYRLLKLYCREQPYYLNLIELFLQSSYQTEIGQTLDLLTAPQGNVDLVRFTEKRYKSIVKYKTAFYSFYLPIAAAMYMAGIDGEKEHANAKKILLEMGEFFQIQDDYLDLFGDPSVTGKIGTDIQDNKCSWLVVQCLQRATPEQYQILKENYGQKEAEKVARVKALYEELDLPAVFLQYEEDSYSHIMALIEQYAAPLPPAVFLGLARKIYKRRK
Nature of the experiment: Inhibition of recombinant FDPS (unknown origin) using GPP as substrate pretreated for 10 mins followed by substrate addition after 30 mins in presence of [14C]-IPP by liquid scintillation counting method. A digest of the protocol: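 Recombinant FDPS assayed by a previously described method, each concentration in duplicate, three independent experiments. IC50 derived from concentration-response curves by Chou–Talalay median-effect analysis.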

The species named for experiment [4] is Homo sapiens. Nature of the experiment: Inhibition of Rab GGTase2 in human RPMI8226 cells assessed as decrease in Rab GTPase geranylgeranylation by measuring accumulation of intracellular lambda light chain at 0.1 to 50 uM after 48 hrs by ELISA. Format: cell-based. Summed up: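 Intracellular lambda light chain in RPMI-8226 cells after 48 h incubation with compounds (lovastatin 10 μM positive control). Quantified by human lambda light chain ELISA on whole-cell lysate and normalised to BCA total protein. Results given as percent of untreated control, mean + SD, n=3. Significance by unpaired two-tailed t-test, p < 0.05.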
(An ELISA detects its analyte on a solid surface through an enzyme-linked reagent.)

Experiment [5] is described as follows: Inhibition of recombinant rat FTase using FDP as substrate measured after 1 hr by dansyl-GCVLS dye based fluorescence assay. Summed up: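 Recombinant FTase 18 nM started reactions in 50 mM HEPPSO, 5 mM TCEP-HCl, 5 mM MgCl2 with 10 μM FDP and 5 μM dansyl-GCVLS, 30 °C for 1 h, with or without compound. Peptide prenylation followed as rise in dansyl fluorescence (ex 340 / em 520 nm) over time. IC50 by Chou–Talalay analysis.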

The target in experiment [6] is T2, Geranylgeranyl transferase type I (Homo sapiens) (UniProt P49354+P53609). Briefly: Inhibition of GGTase1 in human RPMI8226 cells assessed as decrease in Rap1a geranylgeranylation at 0.1 to 50 uM after 48 hrs by Western blot method. It is filed as cell-based. Summed up: (§2)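 RPMI-8226 myeloma cells exposed 48 h to test compounds over a range of concentrations, lovastatin 10 μM as positive control. Whole-cell RIPA lysates with protease/phosphatase inhibitors, protein by BCA; equal protein run on SDS-PAGE and immunoblotted with antibody recognising only unmodified Rap1a, β-tubulin as loading control, HRP secondary with ECL detection.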
On the technique in general: In western blotting, separated proteins are transferred to a membrane and probed.

Experiment [7] concerns the target T3, Geranylgeranyl pyrophosphate synthase (Homo sapiens, UniProt O95749).
T3 sequence (O95749 whole entry): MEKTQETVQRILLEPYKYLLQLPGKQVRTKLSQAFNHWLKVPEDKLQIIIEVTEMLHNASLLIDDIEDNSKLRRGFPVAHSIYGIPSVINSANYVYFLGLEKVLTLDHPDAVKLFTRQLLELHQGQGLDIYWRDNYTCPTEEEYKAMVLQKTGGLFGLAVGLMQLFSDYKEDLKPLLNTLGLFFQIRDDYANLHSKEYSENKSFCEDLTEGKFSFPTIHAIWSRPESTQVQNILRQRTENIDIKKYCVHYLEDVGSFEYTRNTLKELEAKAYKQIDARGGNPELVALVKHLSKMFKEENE
Nature of the experiment: Inhibition of recombinant GGDPS (unknown origin) using FPP as substrate pretreated for 10 mins followed by substrate addition after 30 mins in presence of [14C]-IPP by liquid scintillation counting analysis. A digest of the protocol:
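Recombinant GGDPS from a commercial source; compounds tested in duplicate at multiple concentrations, three independent experiments. IC50 values from concentration-response curves by Chou–Talalay median-effect analysis.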

The target in experiment [8] is T2, Geranylgeranyl transferase type I (Homo sapiens). Nature of the experiment: Inhibition of GGTase1 in human RPMI8226 cells assessed as decrease in Rap1a geranylgeranylation after 48 hrs by Western blot method. Format: cell-based. A digest of the protocol:
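RPMI-8226 myeloma cells exposed 48 h to varying compound concentrations, lovastatin 10 μM as positive control. Whole-cell lysate made in RIPA buffer with protease/phosphatase inhibitors, protein by BCA; equal protein run on SDS-PAGE, blotted to PVDF, probed with antibody recognising only unmodified Rap1a, β-tubulin as loading control, HRP secondary with ECL detection.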

For experiment [9], the species on record is Homo sapiens. Nature of the experiment: Inhibition of Rab GGTase2 in human RPMI8226 cells assessed as decrease in Rab GTPase geranylgeranylation by measuring accumulation of intracellular lambda light chain after 48 hrs by ELISA. Format: cell-based. Summed up: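 RPMI-8226 cells treated 48 h with varying compound concentrations (lovastatin 10 μM control). Intracellular lambda light chain in whole-cell lysate quantified by human lambda ELISA, normalised to total protein (BCA), expressed as percent of untreated control; mean + SD, n=3; unpaired two-tailed t-test, p < 0.05.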

The species entered for experiment [10] is Homo sapiens. Nature of the experiment: Inhibition of Rab GGTase2 in human RPMI8226 cells assessed as decrease in Rab6 geranylgeranylation after 48 hrs by western blot analysis. Format: cell-based. A digest of the protocol:
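RPMI-8226 cells, 48 h with varying compound concentrations, lovastatin 10 μM as control. Cells lysed with Triton X-114; detergent (membrane) fraction immunoblotted for Rab6 with calnexin loading control. Rab6 band densitometry normalised to calnexin, then to untreated cells (relative intensity).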

Experiment [11] is filed under the species Homo sapiens. Nature of the experiment: Inhibition of Rab GGTase2 in human RPMI8226 cells assessed as disruption of Rab6 geranylgeranylation at 1 to 10 uM after 48 hrs by western blot analysis. Format: cell-based. A digest of the protocol:
as §1

For experiment [12], the target named is T2, Geranylgeranyl transferase type I (Homo sapiens). Nature of the experiment: Inhibition of GGTase1 in human RPMI8226 cells assessed as decrease in Rap1a geranylgeranylation at 0.5 uM after 48 hrs by Western blot method. It is filed as cell-based. A digest of the protocol:
as §2

For the compound `CC(C)=CCCCn1cc(CC(P(=O)(O)O)P(=O)(O)O)nn1`, the IC50 in experiment [1] was over 100 µM; in experiment [3], over 100 µM; in experiment [5], over 100 µM; in experiment [7] it was 3.6 µM. For the same compound, the inhibition result in [2], in [4] and in experiment [6] was “Active” each time.
As for `CC(C)=CCC/C(C)=C/CCn1cc(CC(P(=O)(O)O)P(=O)(O)O)nn1`, the INH in experiment [8], in experiment [9] and in [10] was 0.09 µM throughout. Moreover, the half-inhibitory concentration (IC50) in experiment [7] turned out to be 0.17 µM.
Take `CC(C)=CCC/C(C)=C\CCCn1cc(CC(P(=O)(O)O)P(=O)(O)O)nn1`: the half-inhibitory concentration (IC50) was over 100 µM in experiment [1], 29.8 µM in experiment [3] and over 100 µM in [5]. Besides, the inhibition entry in [11], in experiment [4] and in [12] was “Active” each time.
Regarding `CC(C)=CCC/C(C)=C/CCCn1cc(CC(P(=O)(O)O)P(=O)(O)O)nn1`, the IC50 was over 100 µM in experiment [1], 33.3 µM in [3] and over 100 µM in [5]. For the same compound, the inhibition entry in experiment [2], in experiment [4] and in [6] was “Active” each time.

As usually defined, the IC50 is the midpoint of a concentration-inhibition curve.
